Reference: ChEMBL document CHEMBL4373650, “Synthesis, conformational preferences, and biological activity of conformational analogues of the microtubule-stabilizing agents, (-)-zampanolide and (-)-dactylolide” (Medchemcomm, 2019)

Columns and labels:
Tubulin (Homo sapiens) [1] = target: T1, Tubulin (Homo sapiens) (UniProt P68371+Q9H4B7+P0DPH7+P68366+Q13509+Q71U36+P04350+Q3ZCM7+P07437+P68363+Q9BQE3+Q6PEY2+Q13885+Q9BVA1+Q9BUF5); experiment: Induction of microtubule stabilization in human PC3 cells assessed as inhibition of cell growth incubated for 72 hrs by Celltiter reagent-based assay
In short: (§1)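 Cells kept in DMEM with 10% fetal bovine serum. Exposed to serial dilutions of each compound for 3 days, then growth read with CellTiter reagent and GI50 determined. Each compound first run as a 10-dose dilution series, then as narrower replicate 6-dose series, each a separate experiment.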

Tubulin (Homo sapiens) [2] = target: T1, Tubulin (Homo sapiens); experiment: Induction of microtubule stabilization in human A549 cells assessed as inhibition of cell growth incubated for 72 hrs by Celltiter reagent-based assay; in short: as §1
Tubulin (Homo sapiens) [3] = target: T1, Tubulin (Homo sapiens); experiment: Induction of microtubule stabilization in human 1A9 cells assessed as inhibition of cell growth incubated for 72 hrs by Celltiter reagent-based assay; in short: as §1

SMILES	GI50 (Tubulin (Homo sapiens) [1]) [nM]	GI50 (Tubulin (Homo sapiens) [2]) [nM]	GI50 (Tubulin (Homo sapiens) [3]) [nM]
C/C1=C/C=C/C(=O)O[C@H](C=O)C/C=C/[C@@H]2CCC[C@H](C/C=C/C(=O)C1)O2	> 30000	> 30000	> 30000
C/C1=C/C=C/C(=O)O[C@H](CO)C/C=C/[C@@H]2CCC[C@H](C/C=C/C(=O)C1)O2	> 30000	> 30000	> 30000
C=C1C[C@@H]2C/C=C/C(=O)C/C(C)=C\C=C\C(=O)O[C@H]([C@H](O)NC(=O)/C=C\C=C\C)C/C(C)=C/[C@H](C1)O2	3.2	5.2	2.1

Other lines, results leading:

GI50 (Tubulin (Homo sapiens) [1]) [nM]	GI50 (Tubulin (Homo sapiens) [2]) [nM]	GI50 (Tubulin (Homo sapiens) [3]) [nM]	SMILES
56	180	120	C/C=C/C=C\C(=O)NC(O)[C@@H]1C/C=C/[C@@H]2CCC[C@H](C/C=C/C(=O)C/C(C)=C\C=C\C(=O)O1)O2 (stereo partly drawn)
4.6	6	5.2	CC(=O)O[C@H]1C(=O)[C@@]2(C)[C@H]([C@H](OC(=O)c3ccccc3)[C@]3(O)C[C@H](OC(=O)[C@H](O)[C@@H](NC(=O)c4ccccc4)c4ccccc4)C(C)=C1C3(C)C)[C@]1(OC(C)=O)CO[C@@H]1C[C@@H]2O
460	950	620	C=C1C[C@@H]2C/C=C/C(=O)C/C(C)=C\C=C\C(=O)O[C@H](C=O)C/C(C)=C/[C@H](C1)O2
